The record followed here is ChEMBL document CHEMBL1129494, “Structure-based design of lipophilic quinazoline inhibitors of thymidylate synthase” (J Med Chem, 1996).

A value given as a limit tells only on which side of the number the result lay.

The subject of assay [1] is GC3/MTK-. Nature of the assay: (§1) Inhibitory activity of compound against growth of thymidine kinase-deficient human adenocarcinoma cell line (GC3/M TK-) in tissue culture. Type of assay: functional. In outline:
(§2)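 MTT colorimetric growth assay in the thymidine kinase-deficient human adenocarcinoma line. Seeded at 10 000 cells/well in RPMI-1640 with 10% fetal calf serum and 0.5% DMSO. Nine 2-fold serial dilutions of compound, 5 day incubation, then 4 h MTT. Formazan dissolved in DMSO and read spectrophotometrically. IC50 taken from semilog plots of the mean of four growth assessments per dilution, relative to control cultures.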

Assay [2] concerns GC3/MTK-. Nature of the assay: Inhibition of GC3/M TK- (human adenocarcinoma) cell growth in vitro. It counts as functional, cell-based. The gist of the method:
(§3)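 Thymidine kinase-deficient human adenocarcinoma GC3/M TK- cells seeded at 10 000 cells/well in RPMI-1640 with 10% fetal calf serum and 0.5% DMSO. Compound given as nine 2-fold serial dilutions over a 5 day incubation, then 4 h MTT and spectrophotometric formazan read after DMSO dissolution. IC50 from semilog plots of the mean of four growth assessments relative to control cultures.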

Assay [3] relates to L1210. In words: (§4) Inhibition of L1210 (murine leukemia) cell growth in vitro. Type of assay: functional, Mus musculus. In outline:
(§5)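 Murine L1210 leukemia cells seeded at 1000 cells/well in RPMI-1640 containing 5% fetal calf serum and 0.5% DMSO, exposed to nine 2-fold serial dilutions for 3 days. Growth was read by MTT (4 h), with formazan dissolved in DMSO and measured spectrophotometrically. IC50 comes from semilog concentration plots of the mean of four assessments per dilution versus control growth.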

In assay [4] the test system is CCRF-CEM. In words: (§6) Inhibition of CCRF-CEM (human leukemia) cell growth in vitro. It counts as functional, cell-based. In outline:
(§7)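 MTT colorimetric growth assay (modified Mosmann) in CCRF-CEM human leukemia cells seeded at 10 000 cells/well in RPMI-1640 with 5% fetal calf serum and 0.5% DMSO. Nine 2-fold serial dilutions of compound, 5 day incubation, then 4 h MTT and formazan dissolved in DMSO for spectrophotometric reading. IC50 taken from semilog plots of the mean of four growth assessments per dilution relative to control cultures.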

The subject of assay [5] is CCRF-CEM. Nature of the assay: Inhibitory activity of compound against growth of human leukemias (CCRF-CEM) cell line in tissue culture. Type of assay: functional. In outline: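 CCRF-CEM human leukemia cells seeded at 10 000 cells/well in RPMI-1640 with 5% fetal calf serum and 0.5% DMSO. Exposed to nine 2-fold serial dilutions for 5 days, followed by 4 h with MTT. Formazan dissolved in DMSO and measured spectrophotometrically. IC50 read from semilog plots of the mean of four growth assessments per dilution versus control growth.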

In assay [6] the test system is L1210. In words: Inhibition of murine L1210 cell line tissue culture growth. It counts as functional, cell-based. The settings on record: Mus musculus. In outline: as §5
Assay [7] deals with Thymidylate synthase (Escherichia coli) (UniProt C3SWJ7).
Assay [8] deals with GC3/MTK-. In words: Inhibition of GC3/M TK- (human adenocarcinoma) cell growth in vitro; Insoluble. Type of assay: functional, cell-based. The gist of the method:
as §3

In assay [9] the target is Thymidylate synthase (Homo sapiens) (UniProt P04818).
The test system of assay [10] is CCRF-CEM. Nature of the assay: Activity for growth inhibition in tissue culture of human leukemias (CCRF-CEM); Insoluble. It counts as functional, cell-based. The gist of the method: as §7
For assay [11], the target named is Thymidylate synthase (Homo sapiens) (UniProt P04818). This is another data set of the same source.
In assay [12] the test system is L1210. Nature of the assay: Activity for growth inhibition in tissue culture of murine (L1210); Insoluble. It counts as functional, cell-based, Mus musculus. In outline: as §5
Assay [13] has as its target Thymidylate synthase (Escherichia coli) (UniProt C3SWJ7). The source holds these as a separate data set.
Assay [14] concerns CCRF-CEM. Nature of the assay: Inhibitory activity of compound against growth of human leukemias (CCRF-CEM) cell lne in tissue culture. It counts as functional. In outline:
as §7

Assay [15] has as its system L1210. The assay is described as §4. Type of assay: functional, Mus musculus. Details: concentration or dose not given beside the values. The gist of the method: as §5
In assay [16] the test system is CCRF-CEM. Nature of the assay: Inhibitory activity of compound against growth of human leukemias (CCRF-CEM) in tissue culture. It counts as functional. The gist of the method:
as §7

For assay [17], the system named is GC3/MTK-. The assay is described as §1. It counts as functional. Details: concentration or dose not given beside the values. In outline: as §2
Assay [18] concerns CCRF-CEM. In words: Activity for growth inhibition in tissue culture of human leukemias (CCRF-CEM). value in parenthesis indicates % inhibition. It counts as functional, cell-based.
Assay [19] concerns GC3/MTK-. Nature of the assay: Activity for growth inhibition in tissue culture of thymidine kinase-deficient human adenocarcinoma cell line (GC3/M TK-)value in parenthesis indicates % inhibition. Type of assay: functional, cell-based.
Assay [20] has as its system CCRF-CEM. Described as §6. It counts as functional. Details: concentration or dose not given beside the values. In outline:
as §7

The subject of assay [21] is CCRF-CEM. In words: Activity for growth inhibition in tissue culture of human leukemias( CCRF-CEM). Type of assay: functional, cell-based. The gist of the method: as §7
Assay [22] concerns CCRF-CEM. Nature of the assay: Activity for growth inhibition in tissue culture of human leukemias (CCRF-CEM). Type of assay: functional, cell-based. The gist of the method:
as §7

In assay [23] the test system is CCRF-CEM. Nature of the assay: Activity for growth inhibition in tissue culture of human leukemias (CCRF-CEM). value in parenthesis indicates % inhibition. Type of assay: functional, cell-based.

Chain of Thymidylate synthase (Homo sapiens) (P04818 2-313 limits assumed): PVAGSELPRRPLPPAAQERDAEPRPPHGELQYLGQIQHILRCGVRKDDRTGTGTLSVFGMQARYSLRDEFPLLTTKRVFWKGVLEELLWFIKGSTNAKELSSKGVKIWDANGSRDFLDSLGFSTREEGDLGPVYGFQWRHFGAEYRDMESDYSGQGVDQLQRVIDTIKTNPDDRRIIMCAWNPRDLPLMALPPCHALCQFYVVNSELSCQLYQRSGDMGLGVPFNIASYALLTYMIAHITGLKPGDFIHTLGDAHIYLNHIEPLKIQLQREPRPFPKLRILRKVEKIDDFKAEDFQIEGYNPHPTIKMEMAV
Chain of Thymidylate synthase (Escherichia coli) (C3SWJ7 1-264): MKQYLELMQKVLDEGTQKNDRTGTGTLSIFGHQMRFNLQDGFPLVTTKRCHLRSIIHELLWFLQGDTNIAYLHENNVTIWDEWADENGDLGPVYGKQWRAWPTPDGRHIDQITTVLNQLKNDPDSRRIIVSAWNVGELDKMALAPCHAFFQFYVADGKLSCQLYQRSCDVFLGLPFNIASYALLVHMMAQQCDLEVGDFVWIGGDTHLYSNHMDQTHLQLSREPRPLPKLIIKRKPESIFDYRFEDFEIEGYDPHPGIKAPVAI

With `C#CCN(Cc1ccc2nc(C)nc(O)c2c1)c1cccc(C(F)(F)F)c1`, the Inhibition amounted to 25% in [1], 35% in assay [3] and 41% in [5]. Further, the IC50 in assay [2] is > 4.3 µM; in assay [4], > 4.3 µM; in [6] it was > 2.2 µM.
`C#CCN(Cc1ccc2nc(C)nc(O)c2c1)c1ccc(S(N)(=O)=O)c(C(F)(F)F)c1`: the Kii in [7] was 0.061 µM; in assay [9], 0.07 µM. In addition, the IC50 entry in assay [8], in assay [10] and in [12] was “Insoluble” throughout. The results for the Kis in assay [11] and in assay [13] were 0.036 µM and 0.024 µM, respectively.
Regarding `C#CCN(Cc1ccc2nc(C)nc(O)c2c1)c1ccccc1`, the Inhibition was 24% in assay [1], 29% in [14] and 35% in assay [15]. The half-inhibitory concentration (IC50) in assay [2] is > 10.7 µM; in [4], > 10.7 µM; in [6], > 6.5 µM.
In the case of `C#CCN(Cc1ccc2nc(C)nc(O)c2c1)c1ccc(S(=O)(=O)N2CCN(C)CC2)cc1`, the Kii in [7] was 0.28 µM; in [9], 0.19 µM. Further, the results for the Inhibition in [16], in assay [17] and in [15] were 24%, 17% and 27%, respectively. Further, the IC50 in assay [2], in assay [4] and in [6] was > 10 µM each time. For the same compound, the Kis is 0.083 µM in assay [11] and 0.13 µM in assay [13].
Take `C#CCN(Cc1ccc2nc(C)nc(O)c2c1)c1ccc(S(=O)(=O)C(F)(F)F)cc1`: the Kii in [7] is 0.064 µM; in assay [9], 0.028 µM. Further, the Kis came to 0.021 µM in assay [11] and 0.042 µM in assay [13]. The half-maximal inhibitory concentration (IC50) in assay [18], in assay [19] and in assay [6] was > 2.75 µM in each case. The same compound came in with an Inhibition in assay [15] of 45%.
In the case of `C#CCN(Cc1ccc2nc(C)nc(O)c2c1)c1ccc(C#N)c(Cl)c1`, the Kii in assay [7] turned out to be 0.1 µM; in [9], 0.079 µM. Also, the Inhibition in assay [1] was determined as 25%; in assay [5], 10%. Also, the IC50 is 6.7 µM in assay [2], > 6.7 µM in assay [4] and 4.5 µM in [6]. Also, the Kis in assay [11] stood at 0.037 µM; in [13], 0.035 µM.
Regarding `C#CCN(Cc1ccc2nc(C)nc(O)c2c1)c1ccc(Cl)cc1`, the Kii in [7] is 3.7 µM; in [9] it was 0.77 µM. In addition, the Inhibition in assay [20] is reported as 20%; in assay [15], 25%. Besides, the Kis amounted to 0.36 µM in assay [11] and 0.85 µM in assay [13]. Besides, the half-inhibitory concentration (IC50) in [21] and in [6] was > 4 µM throughout.
`C#CCN(Cc1ccc2nc(C)nc(O)c2c1)c1ccc(C(=O)NC(CCC(=O)O)C(=O)O)cc1` (stereo not drawn) yielded a Kii in assay [9] of 0.0071 µM. For the same compound, the half-maximal inhibitory concentration (IC50) in assay [22] was determined as 0.029 µM; in assay [2] it was 0.048 µM; in [6], 0.045 µM. Further, the Kis in assay [11] turned out to be 0.0085 µM; in assay [13], 0.0048 µM.
As for `C#CCN(Cc1ccc2nc(C)nc(O)c2c1)c1cccc(CC)c1`, the values for the Kii in [7] and in assay [9] were 24 µM and 3.8 µM, respectively. In addition, the Inhibition in [1] is 20%; in [20], 26%; in [15], 25%. Further, the Kis in [11] was found to be 2.7 µM; in [13] it was 5 µM. Moreover, the IC50 in [18], in assay [19] and in assay [6] was > 5 µM in each case.
For `C#CCN(Cc1ccc2nc(C)nc(O)c2c1)c1cccc(C)c1`, the Kii in assay [7] worked out at 16 µM; in [9], 3.4 µM. In addition, the Inhibition in assay [1] is 34%; in assay [14] it was 20%; in assay [15], 30%. The figures for the Kis in assay [11] and in assay [13] were 1.4 µM and 3.4 µM, respectively. The IC50 in [4], in assay [19] and in assay [6] was > 5 µM in each case.
Regarding `C#CCN(Cc1ccc2nc(C)nc(O)c2c1)c1ccc(C#N)cc1`, the Kii in assay [7] was found to be 0.33 µM; in assay [9], 0.17 µM. Besides, the IC50 in assay [22], in assay [2] and in [6] was > 5 µM in each case. In addition, the Inhibition in [20] amounted to 10%; in [15], 35%. The figures for the Kis in assay [11] and in [13] were 0.076 µM and 0.15 µM, respectively.
Take `C#CCN(Cc1ccc2nc(C)nc(O)c2c1)c1cccc(CO)c1`: the Kii came out at 5.1 µM in [7] and 1.2 µM in [9]. The IC50 is > 54 µM in [23], > 54 µM in [2] and 48 µM in [6]. The Inhibition in [20] turned out to be 30%; in assay [17] it was 22%. Moreover, the Kis in [11] was 0.62 µM; in [13], 1.7 µM.
